Laboratory results: ChEMBL document CHEMBL1165845, “Synthesis and biological evaluation of analogues of a novel inhibitor of beta-amyloid secretion” (J Med Chem, 2010)
Activity calls are given as the source filed them. The rule behind the calls is not given here.

Assays:
H4 [1] = assay: Cytotoxicity against human H4 cells expressing wild type betaAPP695 assessed as decrease in cell protein at 30 uM after 24 hrs; format: cell-based; design: scale not given: the % may be the effect or the level left; details: h4, 24 h
Procedure, shortened: (§1)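 Serum-starved H4βAPP695wt cells are treated for 24 h with drug in DMSO (0.02% DMSO vehicle control). Total Aβ in conditioned medium is measured by sandwich ELISA with 6E10 capture and 4G8 detection, normalized to lysate protein by BCA. Cytotoxicity is read as total cell protein. Quadruplicate wells in 1-4 independent experiments give the % decrease versus vehicle.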

H4 [2] = assay: Cytotoxicity against human H4 cells expressing wild type betaAPP695 assessed as decrease in cell protein at 10 uM after 24 hrs; format: cell-based; design: scale not given: the % may be the effect or the level left; details: h4, 24 h; procedure, shortened: as §1
H4 [3] = assay: Induction of alpha-secretase-mediated reduction in amyloid beta secretion in human H4 cells expressing wild type betaAPP695 placed in lower chamber treated with […] compound placed in upper chamber containing human Caco-2 cells for 4 hrs measured 24 hrs after media treatment […]; format: cell-based; design: scale not given: the % may be the effect or the level left
Procedure, shortened: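 Caco-2 cells are seeded at 70000 per Transwell insert and grown 21 days to TEER >160 Ω/cm2. Drug at 40 μM with 20 μg/mL lucifer yellow goes in the apical chamber in serum-free medium. After 4 h, basal medium is checked for lucifer yellow and applied to H4βAPP695wt cells for 24 h. Secreted Aβ by ELISA is compared with direct 10 μM drug as % activity passing.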

H4 [4] = assay: Induction of alpha-secretase-mediated reduction in amyloid beta secretion in human H4 cells expressing wild type betaAPP695 assessed as remaining drug activity treated with media containing human THLE3 cells incubated with 10 uM compound for 24 hrs measured 24 hrs after media treatment […]; format: cell-based
H4 [5] = assay: Induction of alpha-secretase-mediated reduction in amyloid beta secretion in human H4 cells expressing wild type betaAPP695 at 30 uM after 24 hrs […] relative to control; format: cell-based; design: scale not given: the % may be the effect or the level left; procedure, shortened: as §1
H4 [6] = assay: Induction of alpha-secretase-mediated reduction in amyloid beta secretion in human H4 cells expressing wild type betaAPP695 at 10 uM after 24 hrs […] relative to control; format: cell-based; design: scale not given: the % may be the effect or the level left; procedure, shortened: as §1
H4 [7] = assay: Induction of alpha-secretase-mediated reduction in amyloid beta secretion in human H4 cells expressing wild type betaAPP695 treated with media containing human THLE3 cells incubated with 10 uM compound for 24 hrs […]; format: cell-based; design: scale not given: the % may be the effect or the level left; details: in the assay text read “20 uM” for “10 uM”
H4 [8] = assay: Activation of alpha-secretase in human H4 cells expressing wild type betaAPP695 assessed as increase in sAPPbeta levels at 10 uM after 24 hrs by Western blotting; format: cell-based
Procedure, shortened: (§2)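 H4βAPP695wt cells are switched to serum-free medium 24 h before treatment, then exposed to drug in DMSO or vehicle for 24 h. Conditioned medium gets protease inhibitors and is cleared, with its volume adjusted to lysate protein; sAPPα is probed with 6E10 and sAPPβ with a specific antibody (1:1000), detected by ECL. Lysates in RIPA (20 μg protein) go on 4-20% Bis-Tris gels. Bands are quantified by densitometry.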

H4 [9] = assay: Activation of alpha-secretase in human H4 cells expressing wild type betaAPP695 assessed as increase in alpha-CTF levels at 10 uM after 24 hrs by Western blotting; format: cell-based; procedure, shortened: as §2
H4 [10] = assay: Increase in alpha-secretase activity in human H4 cell lysate expressing wild type betaAPP695 at 10 uM after 24 hrs by fluorescence method; format: cell-based
Procedure, shortened: (§3)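 H4βAPP695wt cells are treated with drug or vehicle for 24 h, washed in cold PBS and lysed on ice for 10 min. 50 μg lysate protein plus reaction buffer and fluorogenic peptide substrate are incubated 2 h at 37 °C in the dark. Fluorescence is read at ex 355/em 510 nm after subtracting the no-lysate blank, N = 6.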

H4 [11] = assay: Activation of alpha-secretase in human H4 cells expressing wild type betaAPP695 assessed as increase in ratio of active-ADAM9 to pro-ADAM9 level at 10 uM after 24 hrs by Western blotting; format: cell-based
Procedure, shortened: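 H4βAPP695wt cells are held in serum-free medium for 24 h, then given increasing drug concentrations for 24 h. RIPA lysates (20 μg protein) are immunoblotted with antibodies for ADAM9, ADAM10 and ADAM17, and pro and active forms are quantified by densitometry as an active/pro ratio, N = 3 per group.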

H4 [12] = assay: Increase in alpha-secretase activity in human H4 cells expressing wild type betaAPP695 at 10 uM after 24 hrs by fluorescence method; format: cell-based; procedure, shortened: as §3
H4 [13] = assay: Induction of alpha-secretase-mediated reduction in amyloid beta secretion in human H4 cells expressing wild type betaAPP695 by […] in presence of PKC-inhibitor calphostin C; format: cell-based
Procedure, shortened: (§4)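 H4βAPP695wt cells in serum-free medium receive a PKC inhibitor 30 min before a 24 h drug challenge. Secreted Aβ is measured by ELISA and compared with the respective control for each inhibitor, N = 4.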

H4 [14] = assay: Induction of alpha-secretase-mediated reduction in amyloid beta secretion in human H4 cells expressing wild type betaAPP695 […] in presence of PKC-inhibitor rottlerin; format: cell-based; procedure, shortened: as §4
H4 [15] = assay: Induction of alpha-secretase-mediated reduction in amyloid beta secretion in human H4 cells expressing wild type betaAPP695 by […] in presence of PKC-inhibitor bisindolyl-maleimide; format: cell-based; procedure, shortened: as §4
H4 [16] = assay: Activation of alpha-secretase in human H4 cells expressing wild type betaAPP695 assessed as increase in sAPPalpha levels at 10 uM after 24 hrs by Western blotting; format: cell-based; procedure, shortened: as §2
H4 [17] = assay: Induction of alpha-secretase-mediated amyloid beta lowering activity in human H4 cells expressing wild type betaAPP695 at 1 uM after 24 hrs by ELISA; format: cell-based; procedure, shortened: as §1
H4 [18] = assay: Cytotoxicity against human H4 cells expressing wild type betaAPP695 at 10 uM after 24 hrs by methylene blue staining; format: cell-based; details: h4, 24 h
Procedure, shortened: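 Primary screen in H4βAPP695wt cells: drugs are delivered by the hanging drop method at an estimated 10-25 μM, and conditioned medium is collected at 24 h. Cytotoxicity is assessed by methylene blue staining of cells in the wells, with each compound run in a single well and hits rescreened in duplicate.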

Mus musculus = assay: Reduction in amyloid beta levels in transgenic C57BL/6 mouse brain at 100 mg/kg, iv after 6 hrs; format: functional; design: scale not given: the % may be the effect or the level left
Procedure, shortened: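 Two-month-old female APPswe/PSEN1dE9 C57BL/6 mice (20-25 g) under ketamine/xylazine receive retro-orbital iv injection of 2.5 mg in 150 μL (∼100-125 mg/kg) or vehicle. After 6 h, one hemisphere without cerebellum is homogenized in 5 M guanidine HCl/50 mM Tris pH 8.3. Total Aβ is measured by ELISA and normalized to brain protein by BCA.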

| Compound | Activity (H4 [1]) | Activity (H4 [2]) | Activity (H4 [3]) | Activity (H4 [4]) | Activity (H4 [5]) | Activity (H4 [6]) | Activity (H4 [7]) | Activity (H4 [8]) | Activity (H4 [9]) | Activity (H4 [10]) | Activity (H4 [11]) | Activity (H4 [12]) | Activity (H4 [13]) | Activity (H4 [14]) | Activity (H4 [15]) | Activity (H4 [16]) | Activity (H4 [17]) | Activity (H4 [18]) | Activity (Mus musculus) |
| --- | --- | --- | --- | --- | --- | --- | --- | --- | --- | --- | --- | --- | --- | --- | --- | --- | --- | --- | --- |
| COc1cccc(CSCCNC(=O)c2c(Cl)cccc2Cl)c1OC | 8.7% | -0.1% | 26.5% | 3% | 72.8% | 57.8% | 1.9% | – | – | – | – | – | – | – | – | – | – | – | – |
| O=C(NCCSCc1cccc(Cl)c1)c1c(Cl)cccc1Cl | – | – | 26.7% | 50% | – | 75.3% | 34.6% | inactive | Active | inactive | 31% | 20% | Active | Active | Active | Active | Active | – | – |
| COc1cc(Cl)cc(CSCCNC(=O)c2c(Cl)cccc2Cl)c1 | 0.4% | 0.9% | 2.7% | 49% | 81% | 67.7% | 33.5% | – | – | – | – | – | – | – | – | – | – | – | – |
| O=C(NCCSCc1ccc(Cl)cc1)c1ccc(Cl)cc1Cl | – | – | – | – | – | 5.3% | – | – | – | – | – | – | – | – | – | – | – | Non-toxic | – |
| O=C(NCCSCc1cccc(I)c1)c1c(Cl)cccc1Cl | 19% | 9.2% | 1.1% | 47% | 88.3% | 84.4% | 40% | – | – | – | – | – | – | – | – | – | – | – | – |
| COc1cccc(CSCCNC(=O)c2c(Cl)cccc2Cl)c1 | 13.2% | 8.4% | 17.9% | 37% | 73.9% | 60.6% | 22.2% | – | – | – | – | – | – | – | – | – | – | – | – |
| O=C(NCCSCc1cccc(O)c1)c1c(Cl)cccc1Cl | 6.6% | 6.3% | – | 41% | 67.7% | 56.4% | 23.1% | – | – | – | – | – | – | – | – | – | – | – | – |
| O=C(NCCSCc1ccccc1Cl)c1c(Cl)cccc1Cl | -11% | -0.5% | 31.6% | 65% | 80% | 75.6% | 48.8% | – | – | – | – | – | – | – | – | – | – | – | – |
| Cc1cccc(CSCCNC(=O)c2c(Cl)cccc2Cl)c1 | 16.6% | 11.7% | 49.9% | 54% | 85.8% | 70.5% | 38.3% | – | – | – | – | – | – | – | – | – | – | – | 39.6% |
| O=C(NCCSCc1ccccc1)c1c(Cl)cccc1Cl | -0.7% | -1.1% | 31% | 52% | 58.6% | 51.6% | 27% | – | – | – | – | – | – | – | – | – | – | – | – |
